MC4R barr agon – activates human MC4R beta-arrestin recruitment | P32245 | U2OS MC4R beta-arrestin complementation, luminescence; percent of melanotan II response, DMSO zero | activation, % at 8.9 µM | actives 0.98% (n = 360,000);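 active means activation above a per-plate cutoff, the mean activation of sample wells on that plate plus 3 SD, cut at about 8% in these data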
TAAR1 antagonist – antagonists of human TAAR1 | Q96RJ0 | CHO RD-HGA16 TAAR1, Fluo-8 calcium fluorescence, antagonist | inhibition, % at 3 µM | actives 1.5% (n = 360,000) | AID 624466;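 active means inhibition above a per-plate cutoff, the mean inhibition of test compounds on that plate plus 3 SD, cut at about 49% in these data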;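 further: 0% = DMSO plus EC80 beta-PEA response and 100% = DMSO alone without agonist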
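Assay system: CHO-derived RD-HGA16 cells stably expressing human TAAR1 plus Gα16. Timing: 140 s kinetic read after compound, 140 s after agonist. Technique: kinetic Fluo-8 calcium fluorescence measurement. Measure: % inhibition of agonist calcium response.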
m5-HT2A agonist – mouse HTR2A agonism via beta-arrestin recruitment; actives 0.66% (n = 360,000); P35363; CHO-K1 mHTR2A beta-arrestin complementation, luminescence; percent of 30 µM serotonin response; activation, % at 7.6 µM;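 active means activation above a run cutoff, the mean activation of all tested compounds plus 3 SD, cut at about 14% in these data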;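 further: 0% = plate median of compound wells and 100% = 30 µM serotonin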
MC4R antagonist – human MC4R antagonism in cAMP assay; P32245; AID 540295; actives 0.48% (n = 360,000); inhibition, % at 6.5 µM; MC4R-expressing cells, MTII-stimulated cAMP, LANCE TR-FRET;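 active means inhibition above its plate's cutoff, the mean of tested wells on that plate plus 3 SD, cut at about 29% in these data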;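 further: 0% = Melanotan II alone and 100% = Melanotan II plus saturating MCL0020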
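Material: U2OS-MC4R stable cell line | Reagent: Melanotan II challenge after compound preincubation | Doses: One concentration, 6.5 µM nominal | Incubation: 30-min compound preincubation, 1-h Melanotan II challenge, 1-h detection, room temperature | Signal: TR-FRET cAMP assay | Replicates: One well per compound, no replicates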
TAAR1 ag – human TAAR1 agonism. AID 624467. activation, % at 3 µM. actives 0.99% (n = 360,000). Q96RJ0. CHO RD-HGA16 TAAR1, Fluo-8 calcium fluorescence; vehicle wells 0%, saturating PEA agonist 100%;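 active means activation above the mean activation of all test compounds in the run plus 3 SD, cut at about 38% in these data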
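System: CHO-derived RD-HGA16 cells with stable Gα16 and human TAAR1. Times: 17-24 h plating, Fluo-8 75 min 37 °C, 30 min RT. Measured by: calcium-sensitive Fluo-8 signal, excitation 470-495, emission 515-575 nm. Read-out basis: % activation relative to PEA EC100 response. Control set: DMSO and PEA EC100. Repeats: no replicates (n 1).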
Beta2AR agonist – human beta-2 adrenergic receptor agonism by FAP; response, % (concentration not given with the values); AID 504454; actives 0.43% (n = 340,000); Am2.2-beta2AR cells, FAP receptor internalization, flow cytometry;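 active means response above a set limit, near 3 SD of response in nonfluorescent compounds, cut at about 42% in these data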
Target sequence (P07550 whole entry, looked up): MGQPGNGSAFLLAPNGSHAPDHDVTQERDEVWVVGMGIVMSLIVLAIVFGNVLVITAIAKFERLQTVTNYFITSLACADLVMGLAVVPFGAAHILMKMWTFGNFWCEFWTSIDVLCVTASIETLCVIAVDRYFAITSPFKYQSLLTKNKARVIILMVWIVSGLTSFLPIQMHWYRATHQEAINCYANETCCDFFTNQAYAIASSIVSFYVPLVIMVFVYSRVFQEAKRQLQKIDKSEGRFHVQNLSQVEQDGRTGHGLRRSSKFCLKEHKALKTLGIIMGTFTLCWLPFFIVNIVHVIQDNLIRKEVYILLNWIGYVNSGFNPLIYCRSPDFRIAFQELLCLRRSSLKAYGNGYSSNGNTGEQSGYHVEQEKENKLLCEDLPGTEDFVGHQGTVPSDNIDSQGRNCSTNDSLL
MC4R barr conf – human MC4R beta-arrestin agonism confirmation. shares compounds with MC4R barr agon. U2OS MC4R beta-arrestin recruitment, luminescence; scaled DMSO 0%, Melanotan II 100%. activation, % at 8.9 µM. actives 31% (n = 2,400). AID 602192;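 active means mean activation across replicates above the hit cutoff set in the earlier primary screen, cut at about 8% in these data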
MOR-DOR barr ag – counter-screen for MC4R agonists: agonists of mu-delta opioid heterodimer; shares compounds with MC4R barr agon; U2OS PathHunter beta-arrestin, beta-gal luminescence; percent of deltorphin B response, DMSO zero; activation, % at 9.2 µM; actives 5.8% (n = 2,400);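 active means mean activation across replicates exceeds the hit threshold derived in the earlier primary screen, cut at about 18% in these data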;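 further: 100% = deltorphin B at 0.9 µM final and 0% = DMSO alone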
The depositor's hits bear a star; nt = no result shown. This is a sample that favours compounds with a hit; in the whole collection about 4.3% have one here.

SMILES	MC4R barr agon	TAAR1 antagonist	m5-HT2A agonist	MC4R antagonist	TAAR1 ag	Beta2AR agonist	MC4R barr conf	MOR-DOR barr ag
CCCn1c(=S)[nH]c2cc(C(=O)N3CCc4ccccc4C3)ccc2c1=O	12*	-24	5	9	11	-14	-3	3
Cc1nc(S(=O)(=O)Cc2ccc(Cl)cc2)nc2c1CCC2	-3	9	0	-4	16	-1	nt	nt
Cc1cccc(NC(=O)c2ccc(S(=O)(=O)N3CCCCC3)cc2)c1	-1	-26	-3	9	-2	8	nt	nt
O=C(Cc1csc(-c2ccccc2)n1)Nc1ccc(C(F)(F)F)cc1	14*	4	-2	4	1	9	4	11
CC(C)(C)c1ccc2c(c1)OC(C(=O)N/N=C\c1ccc[nH]1)CO2 (centres undefined)	11*	11	5	11	0	3	4	10
CN(C(=O)c1ccc(NC(=O)C2CCN(C(=O)OC(C)(C)C)CC2)cc1)C1CC1	-2	-1	-3	2	5	-3	nt	nt
COc1cc(/C=C/C(=O)N2CC(C)OC(C)C2)cc(OC)c1OC (centres undefined)	1	-13	6	-1	8	0	nt	nt
Cc1ccnc(SCC(=O)Nc2oc(-c3ccccc3)c(-c3ccccc3)c2C#N)n1	17*	17	-2	1	19	2	-1	4
N#C/C(=C\c1cn(CCOc2ccccc2)c2ccccc12)C(=O)NCc1cccs1	23*	7	1	8	6	-7	6	7
O=S(=O)(Nc1cc2nc3ccccc3nc2n1Cc1ccccc1)c1ccc(Cl)cc1	15*	30	-1	-9	21	-26	10*	10
Cc1ccc(S(=O)(=O)N2CCN(C(=O)COC(=O)/C=C/c3ccccc3[N+](=O)[O-])CC2)c(C)c1	1	7	4	11	1	0	nt	nt
COc1cccc(C(=O)NCCS(=O)(=O)N2CCc3ccccc3C2)c1	-1	-18	6	3	1	-4	nt	nt
Cn1cccc1C(C#N)c1ncc(C(F)(F)F)cc1Cl (centres undefined)	-2	2	8	-6	3	1	nt	nt
Cn1c(SCC(=O)Nc2ccc3c(c2)oc2ccccc23)nnc1-c1ccccc1	10*	-2	1	17	7	-11	5	4
O=C(Nc1ccncc1NC(=O)c1cccc([N+](=O)[O-])c1)c1cccc([N+](=O)[O-])c1	-3	10	2	4	1	2	nt	nt
O=S(=O)(c1ccc2c(c1)CCN2)N1CCCC1	-2	0	2	2	3	-4	nt	nt
COCCNC(=O)[C@H]1N2C(=O)c3ccccc3C2SC1(C)C (some centres undefined)	-1	-6	2	13	7	-2	nt	nt
CC(=O)N(Cc1ccccc1)C(CC(=O)NCc1ccccc1)C(=O)O (centres undefined)	0	5	2	-2	0	0	nt	nt
CC(=O)Nc1cc(-c2cccc(C(=O)NCCN(C)C)c2)cn2c(-c3cccc(C(F)(F)F)c3)cnc12	42*	-9	-3	0	0	nt	23*	8
O=C(CSc1nc2ccccc2s1)CSc1nc2ccccc2s1	15*	15	0	0	0	-1	8	2
CC1=CC(=O)C(Sc2ccc(C)cc2)=CC1=O	-3	-11	1	18	18	nt	nt	nt
CC/C(=N/Nc1cccc(C)c1)c1cnnc(SC)n1	21*	26	0	-16	1	11	4	4
COc1ccc(NC(=O)Nc2cccc(Cl)c2Cl)c(OC)n1	23*	-14	-2	4	2	4	5	6
CSCCC(NC(=O)COc1ccccc1)C(=O)N(C)Cc1ccc(F)cc1 (centres undefined)	0	13	7	12	4	-1	nt	nt
CN1C(=O)NC(c2ccc(O)cc2)C2=C1CN(c1ccccc1)C2=O (centres undefined)	0	5	-1	8	-1	-5	nt	nt
SMILES	MC4R barr agon	TAAR1 antagonist	m5-HT2A agonist	MC4R antagonist	TAAR1 ag	Beta2AR agonist	MC4R barr conf	MOR-DOR barr ag
CCC1CCC(N2CCN(c3ccccc3F)CC2)CC1 (centres undefined)	0	-29	-5	-3	3	0	nt	nt
Cc1ccc(/C=C2/SC(=S)N(CCCC(=O)Nc3ccc(O)cc3)C2=O)cc1	17*	0	1	0	2	-1	7	8
CSc1ccc(/C=C/C(=O)OCC(=O)c2ccc[nH]2)cc1	22*	-1	5	5	9	0	-1	6
Nc1nc(Cl)nc2ncn(Cc3ccccc3)c12	2	-23	4	28	0	9	nt	nt
Cc1ccc(/C=C/C(=O)Nc2nccs2)o1	0	10	1	-8	1	-3	nt	nt
COc1ccc(CCNC(=O)CN(C)S(=O)(=O)c2cccs2)cc1	0	-1	-4	4	1	6	nt	nt
Cc1ccc(C(C)C)c(OCCNCCc2ccccc2)c1	9.9*	25	-2	-6	44*	26	8	10
O=C(Nc1ccc(F)cc1)C1C(c2ccccc2)C1(Cl)Cl (centres undefined)	15*	-2	0	-2	-2	4	0	11
O=C(/C=C/c1ccc(Cl)c([N+](=O)[O-])c1)Nc1ccc(N2CCCC2)c(Cl)c1	11*	25	4	21	3	7	7	4
Clc1ccc(Cn2ncc3c(N4CCN(c5ccccc5)CC4)ncnc32)cc1	11*	57*	1	25	12	nt	17*	12
Cc1cc(Cl)ccc1OC(C)C(=O)NNC(=O)C1CCCCC1C(=O)O (centres undefined)	-1	-32	2	-1	2	-7	nt	nt
COc1cc(NC(=O)Cn2cnc3c(NCc4ccccc4)ncnc32)cc(OC)c1OC	1	-32	2	4	3	-1	nt	nt
COC(=O)[C@]12C[C@H](CC(=O)NCC34CC5CC(CC(C5)C3)C4)C(=O)N(Cc3ccccc3)C1=C[C@H](C1CCCC1)O[C@@H]2C	nt	-22	nt	nt	-2	nt	nt	nt
c1ccc(COc2cccc(-c3cc4nc(NCCN5CCOCC5)ccn4n3)c2)cc1	0	40	-8	3	21	nt	nt	nt

Screening data deposited in PubChem by several laboratories.
